target: Human immunodeficiency virus type 1 reverse transcriptase (Human immunodeficiency virus 1, UniProt Q72547); assay: Inhibition of HIV1 reverse transcriptase assessed as inhibition of biotinylated dUTP incorporation after 1 hr by ELISA; settings: not given
Procedure, shortened: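 Kit-based colorimetric ELISA. HIV-1 RT was incubated with template and DIG-dUTP, biotin-dUTP and dTTP, with or without inhibitor, for 1 h at 37 °C. Product was captured on streptavidin plates for 1 h at 37 °C, then anti-DIG-POD for 1 h at 37 °C, and ABTS was developed at 25 °C. A405 was read and percent inhibition calculated.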

Compound	IC50 [µM]
N#Cc1ccccc1CN1C(=O)N(Cc2ccccc2)S(=O)(=O)n2cccc21	56.9
N#Cc1ccccc1CN1C(=O)N(Cc2cccc(F)c2)S(=O)(=O)n2cccc21	58.3

test system: not listed separately; assay: Selectivity index, ratio of CC50 for human MT4 cells to EC50 for HIV-2 ROD infected in human MT4 cells; type: toxicity, cell-based; settings: read-out: Ratio CC50/EC50
Procedure, shortened: (§1)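 Ratio CC50/EC50. Both values come from MTT viability of MT-4 cells read 5 days after infection with HIV-1 IIIB or HIV-2 ROD, or after mock infection for CC50.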

Compound	selectivity ratio
O=C1N(Cc2cccc(Cl)c2)c2cccn2S(=O)(=O)N1Cc1cccc(F)c1	< 1
O=C1N(Cc2ccccc2)c2cccn2S(=O)(=O)N1Cc1cccc(F)c1	1
O=C1N(Cc2ccc(Cl)cc2Cl)c2cccn2S(=O)(=O)N1Cc1ccccc1	< 1
N#Cc1ccccc1CN1C(=O)N(Cc2ccccc2)S(=O)(=O)n2cccc21	1
Cc1ccc(CN2C(=O)N(Cc3ccccc3)S(=O)(=O)n3cccc32)cc1	< 1
N#Cc1cccc(CN2C(=O)N(Cc3ccccc3)S(=O)(=O)n3cccc32)c1	1
O=C1N(Cc2ccc(F)cc2)c2cccn2S(=O)(=O)N1Cc1ccccc1	< 1
N#Cc1ccccc1CN1C(=O)N(Cc2cccc(F)c2)S(=O)(=O)n2cccc21	1
O=C1N(Cc2ccc(Cl)cc2Cl)c2cccn2S(=O)(=O)N1Cc1cccc(Cl)c1	1
CC(C)=CCN1C(=O)N(Cc2ccccc2)S(=O)(=O)n2cccc21	< 1
N#CCN1C(=O)N(Cc2cccc(F)c2)S(=O)(=O)n2cccc21	< 1
N#Cc1ccccc1CN1C(=O)N(Cc2cccc(Cl)c2)S(=O)(=O)n2cccc21	1
Nc1ccn([C@@H]2CS[C@H](CO)O2)c(=O)n1 [LAMIVUDINE]	> 15
N#CCN1C(=O)N(Cc2ccccc2)S(=O)(=O)n2cccc21	< 1
O=C1N(Cc2ccccc2)c2cccn2S(=O)(=O)N1Cc1ccccc1	< 1
O=C1N(Cc2ccccc2Cl)c2cccn2S(=O)(=O)N1Cc1cccc(Br)c1	1
O=C1N(Cc2ccccc2Cl)c2cccn2S(=O)(=O)N1Cc1ccccc1	1
O=C1N(C/C=C/c2ccccc2)c2cccn2S(=O)(=O)N1Cc1ccccc1	1
O=C1N(Cc2ccccc2Br)c2cccn2S(=O)(=O)N1Cc1cccc(F)c1	1
O=C1N(Cc2cccc(Cl)c2)c2cccn2S(=O)(=O)N1Cc1ccccc1	< 1
C=CCN1C(=O)N(Cc2ccccc2)S(=O)(=O)n2cccc21	< 1
O=C1N(Cc2ccc(Cl)cc2Cl)c2cccn2S(=O)(=O)N1Cc1cccc(Br)c1	1
O=C1N(Cc2ccc(Cl)cc2Cl)c2cccn2S(=O)(=O)N1Cc1cccc(F)c1	1
O=C1N(Cc2ccccc2Cl)c2cccn2S(=O)(=O)N1Cc1cccc(F)c1	< 1
O=C1N(Cc2ccccc2Br)c2cccn2S(=O)(=O)N1Cc1ccccc1	< 1

test system: not listed separately; assay: Selectivity index, ratio of CC50 for human MT4 cells to EC50 for HIV-1 3B infected in human MT4 cells; type: toxicity, cell-based; settings: read-out: Ratio CC50/EC50; procedure, shortened: as §1

Compound	selectivity ratio
O=C1N(Cc2cccc(Cl)c2)c2cccn2S(=O)(=O)N1Cc1cccc(F)c1	29
O=C1N(Cc2ccccc2)c2cccn2S(=O)(=O)N1Cc1cccc(F)c1	6
O=C1N(Cc2ccc(Cl)cc2Cl)c2cccn2S(=O)(=O)N1Cc1ccccc1	< 1
N#Cc1ccccc1CN1C(=O)N(Cc2ccccc2)S(=O)(=O)n2cccc21	> 63
Cc1ccc(CN2C(=O)N(Cc3ccccc3)S(=O)(=O)n3cccc32)cc1	< 1
N#Cc1cccc(CN2C(=O)N(Cc3ccccc3)S(=O)(=O)n3cccc32)c1	> 49
O=C1N(Cc2ccc(F)cc2)c2cccn2S(=O)(=O)N1Cc1ccccc1	< 1
N#Cc1ccccc1CN1C(=O)N(Cc2cccc(F)c2)S(=O)(=O)n2cccc21	> 55
Nc1ccn([C@H]2CC[C@@H](CO)O2)c(=O)n1 [ZALCITABINE]	> 68
O=C1N(Cc2ccc(Cl)cc2Cl)c2cccn2S(=O)(=O)N1Cc1cccc(Cl)c1	< 1
CC(C)=CCN1C(=O)N(Cc2ccccc2)S(=O)(=O)n2cccc21	9
N#CCN1C(=O)N(Cc2cccc(F)c2)S(=O)(=O)n2cccc21	5
N#Cc1ccccc1CN1C(=O)N(Cc2cccc(Cl)c2)S(=O)(=O)n2cccc21	> 33
O=C1N(Cc2ccccc2Cl)c2cscc2S(=O)(=O)N1Cc1ccccc1	> 119
Nc1ccn([C@@H]2CS[C@H](CO)O2)c(=O)n1 [LAMIVUDINE]	> 47
N#CCN1C(=O)N(Cc2ccccc2)S(=O)(=O)n2cccc21	< 1
O=C1N(Cc2ccccc2)c2cccn2S(=O)(=O)N1Cc1ccccc1	5
O=C1N(Cc2ccccc2Cl)c2cccn2S(=O)(=O)N1Cc1cccc(Br)c1	> 14
O=C1N(Cc2ccccc2Cl)c2cccn2S(=O)(=O)N1Cc1ccccc1	12
O=C1N(Cc2ccccc2Br)c2cccn2S(=O)(=O)N1Cc1cccc(F)c1	> 9
O=C1N(Cc2cccc(Cl)c2)c2cccn2S(=O)(=O)N1Cc1ccccc1	5
C=CCN1C(=O)N(Cc2ccccc2)S(=O)(=O)n2cccc21	> 1
N#CCN1C(=O)N(Cc2ccccc2)S(=O)(=O)c2cscc21	559
O=C1N(Cc2ccc(Cl)cc2Cl)c2cccn2S(=O)(=O)N1Cc1cccc(F)c1	< 1
O=C1N(Cc2ccccc2Cl)c2cccn2S(=O)(=O)N1Cc1cccc(F)c1	21
O=C1N(Cc2ccccc2Br)c2cccn2S(=O)(=O)N1Cc1ccccc1	8

test system: Human immunodeficiency virus 2; assay: Antiviral activity against HIV2 ROD infected in human MT4 cells assessed as protection against viral-induced cytotoxicity after 5 days by MTT assay; type: functional, organism-based; settings: Human immunodeficiency virus 2, ISOLATE ROD, MT4, 120 h
Procedure, shortened: (§2)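 MT-4 cells were infected with HIV-1 IIIB or HIV-2 ROD stock at 100–300 CCID50 and exposed to serial fivefold compound dilutions, with untreated virus-infected and mock-infected controls. Cell viability was read by MTT after 5 days.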

Compound	EC50 [µM]
O=C1N(Cc2cccc(Cl)c2)c2cccn2S(=O)(=O)N1Cc1cccc(F)c1	> 212
O=C1N(Cc2ccccc2)c2cccn2S(=O)(=O)N1Cc1cccc(F)c1	> 324
O=C1N(Cc2ccc(Cl)cc2Cl)c2cccn2S(=O)(=O)N1Cc1ccccc1	> 273
N#Cc1ccccc1CN1C(=O)N(Cc2ccccc2)S(=O)(=O)n2cccc21	> 318
Cc1ccc(CN2C(=O)N(Cc3ccccc3)S(=O)(=O)n3cccc32)cc1	> 241
N#Cc1cccc(CN2C(=O)N(Cc3ccccc3)S(=O)(=O)n3cccc32)c1	> 318
O=C1N(Cc2ccc(F)cc2)c2cccn2S(=O)(=O)N1Cc1ccccc1	> 150
N#Cc1ccccc1CN1C(=O)N(Cc2cccc(F)c2)S(=O)(=O)n2cccc21	> 305
O=C1N(Cc2ccc(Cl)cc2Cl)c2cccn2S(=O)(=O)N1Cc1cccc(Cl)c1	> 265
CC(C)=CCN1C(=O)N(Cc2ccccc2)S(=O)(=O)n2cccc21	> 226
N#CCN1C(=O)N(Cc2cccc(F)c2)S(=O)(=O)n2cccc21	> 187
N#Cc1ccccc1CN1C(=O)N(Cc2cccc(Cl)c2)S(=O)(=O)n2cccc21	> 293
Nc1ccn([C@@H]2CS[C@H](CO)O2)c(=O)n1 [LAMIVUDINE]	5.9
N#CCN1C(=O)N(Cc2ccccc2)S(=O)(=O)n2cccc21	> 180
O=C1N(Cc2ccccc2)c2cccn2S(=O)(=O)N1Cc1ccccc1	> 267
O=C1N(Cc2ccccc2Cl)c2cccn2S(=O)(=O)N1Cc1cccc(Br)c1	> 260
O=C1N(Cc2ccccc2Cl)c2cccn2S(=O)(=O)N1Cc1ccccc1	> 311
O=C1N(C/C=C/c2ccccc2)c2cccn2S(=O)(=O)N1Cc1ccccc1	> 318
O=C1N(Cc2ccccc2Br)c2cccn2S(=O)(=O)N1Cc1cccc(F)c1	> 269
O=C1N(Cc2cccc(Cl)c2)c2cccn2S(=O)(=O)N1Cc1ccccc1	> 239
C=CCN1C(=O)N(Cc2ccccc2)S(=O)(=O)n2cccc21	> 802
O=C1N(Cc2ccc(Cl)cc2Cl)c2cccn2S(=O)(=O)N1Cc1cccc(Br)c1	> 243
O=C1N(Cc2ccc(Cl)cc2Cl)c2cccn2S(=O)(=O)N1Cc1cccc(F)c1	> 275
O=C1N(Cc2ccccc2Cl)c2cccn2S(=O)(=O)N1Cc1cccc(F)c1	> 262
O=C1N(Cc2ccccc2Br)c2cccn2S(=O)(=O)N1Cc1ccccc1	> 226

test system: not listed separately; assay: Cytotoxicity against human MT4 cells after 5 days by MTT assay; type: cell-based; settings: not given
Procedure, shortened: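 Mock-infected MT-4 cells (6 × 10⁵ cells/mL) were exposed to serial fivefold compound dilutions. Viability was measured by MTT after 5 days.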

Compound	CC50 at 120 h [µM]
O=C1N(Cc2cccc(Cl)c2)c2cccn2S(=O)(=O)N1Cc1cccc(F)c1	208
O=C1N(Cc2ccccc2)c2cccn2S(=O)(=O)N1Cc1cccc(F)c1	288
O=C1N(Cc2ccc(Cl)cc2Cl)c2cccn2S(=O)(=O)N1Cc1ccccc1	218
N#Cc1ccccc1CN1C(=O)N(Cc2ccccc2)S(=O)(=O)n2cccc21	> 318
Cc1ccc(CN2C(=O)N(Cc3ccccc3)S(=O)(=O)n3cccc32)cc1	241
N#Cc1cccc(CN2C(=O)N(Cc3ccccc3)S(=O)(=O)n3cccc32)c1	> 318
O=C1N(Cc2ccc(F)cc2)c2cccn2S(=O)(=O)N1Cc1ccccc1	150
N#Cc1ccccc1CN1C(=O)N(Cc2cccc(F)c2)S(=O)(=O)n2cccc21	> 305
Nc1ccn([C@H]2CC[C@@H](CO)O2)c(=O)n1 [ZALCITABINE]	> 95
O=C1N(Cc2ccc(Cl)cc2Cl)c2cccn2S(=O)(=O)N1Cc1cccc(Cl)c1	251
CC(C)=CCN1C(=O)N(Cc2ccccc2)S(=O)(=O)n2cccc21	226
N#CCN1C(=O)N(Cc2cccc(F)c2)S(=O)(=O)n2cccc21	172
N#Cc1ccccc1CN1C(=O)N(Cc2cccc(Cl)c2)S(=O)(=O)n2cccc21	> 293
Cc1ccnc2c1NC(=O)c1cccnc1N2C1CC1 [NEVIRAPINE]	> 15
O=C1N(Cc2ccccc2Cl)c2cscc2S(=O)(=O)N1Cc1ccccc1	> 119
Nc1ccn([C@@H]2CS[C@H](CO)O2)c(=O)n1 [LAMIVUDINE]	> 87
N#CCN1C(=O)N(Cc2ccccc2)S(=O)(=O)n2cccc21	180
O=C1N(Cc2ccccc2)c2cccn2S(=O)(=O)N1Cc1ccccc1	196
O=C1N(Cc2ccccc2Cl)c2cccn2S(=O)(=O)N1Cc1cccc(Br)c1	> 260
O=C1N(Cc2ccccc2Cl)c2cccn2S(=O)(=O)N1Cc1ccccc1	291
O=C1N(C/C=C/c2ccccc2)c2cccn2S(=O)(=O)N1Cc1ccccc1	> 318
O=C1N(Cc2ccccc2Br)c2cccn2S(=O)(=O)N1Cc1cccc(F)c1	> 269
O=C1N(Cc2cccc(Cl)c2)c2cccn2S(=O)(=O)N1Cc1ccccc1	196
C=CCN1C(=O)N(Cc2ccccc2)S(=O)(=O)n2cccc21	> 802
O=C1N(Cc2ccc(Cl)cc2Cl)c2cccn2S(=O)(=O)N1Cc1cccc(Br)c1	> 243
N#CCN1C(=O)N(Cc2ccccc2)S(=O)(=O)c2cscc21	503
O=C1N(Cc2ccc(Cl)cc2Cl)c2cccn2S(=O)(=O)N1Cc1cccc(F)c1	249
O=C1N(Cc2ccccc2Cl)c2cccn2S(=O)(=O)N1Cc1cccc(F)c1	231
O=C1N(Cc2ccccc2Br)c2cccn2S(=O)(=O)N1Cc1ccccc1	226

test system: Human immunodeficiency virus 1; assay: Antiviral activity against HIV1 3B infected in human MT4 cells assessed as protection against viral-induced cytotoxicity after 5 days by MTT assay; type: functional, organism-based; settings: Human immunodeficiency virus 1, 3B, MT4, 120 h; procedure, shortened: as §2

Compound	EC50 [µM]
O=C1N(Cc2cccc(Cl)c2)c2cccn2S(=O)(=O)N1Cc1cccc(F)c1	7.2
O=C1N(Cc2ccccc2)c2cccn2S(=O)(=O)N1Cc1cccc(F)c1	52
O=C1N(Cc2ccc(Cl)cc2Cl)c2cccn2S(=O)(=O)N1Cc1ccccc1	> 218
N#Cc1ccccc1CN1C(=O)N(Cc2ccccc2)S(=O)(=O)n2cccc21	5.1
Cc1ccc(CN2C(=O)N(Cc3ccccc3)S(=O)(=O)n3cccc32)cc1	> 241
N#Cc1cccc(CN2C(=O)N(Cc3ccccc3)S(=O)(=O)n3cccc32)c1	6.5
O=C1N(Cc2ccc(F)cc2)c2cccn2S(=O)(=O)N1Cc1ccccc1	> 190
N#Cc1ccccc1CN1C(=O)N(Cc2cccc(F)c2)S(=O)(=O)n2cccc21	5.6
O=C1N(Cc2ccc(Cl)cc2Cl)c2cccn2S(=O)(=O)N1Cc1cccc(Cl)c1	> 251
CC(C)=CCN1C(=O)N(Cc2ccccc2)S(=O)(=O)n2cccc21	25
N#CCN1C(=O)N(Cc2cccc(F)c2)S(=O)(=O)n2cccc21	34
N#Cc1ccccc1CN1C(=O)N(Cc2cccc(Cl)c2)S(=O)(=O)n2cccc21	8.9
Nc1ccn([C@@H]2CS[C@H](CO)O2)c(=O)n1 [LAMIVUDINE]	1.8
N#CCN1C(=O)N(Cc2ccccc2)S(=O)(=O)n2cccc21	> 187
O=C1N(Cc2ccccc2)c2cccn2S(=O)(=O)N1Cc1ccccc1	43
O=C1N(Cc2ccccc2Cl)c2cccn2S(=O)(=O)N1Cc1cccc(Br)c1	18
O=C1N(Cc2ccccc2Cl)c2cccn2S(=O)(=O)N1Cc1ccccc1	23
O=C1N(C/C=C/c2ccccc2)c2cccn2S(=O)(=O)N1Cc1ccccc1	> 318
O=C1N(Cc2ccccc2Br)c2cccn2S(=O)(=O)N1Cc1cccc(F)c1	29
O=C1N(Cc2cccc(Cl)c2)c2cccn2S(=O)(=O)N1Cc1ccccc1	40
C=CCN1C(=O)N(Cc2ccccc2)S(=O)(=O)n2cccc21	> 802
O=C1N(Cc2ccc(Cl)cc2Cl)c2cccn2S(=O)(=O)N1Cc1cccc(Br)c1	> 243
O=C1N(Cc2ccc(Cl)cc2Cl)c2cccn2S(=O)(=O)N1Cc1cccc(F)c1	> 249
O=C1N(Cc2ccccc2Cl)c2cccn2S(=O)(=O)N1Cc1cccc(F)c1	11
O=C1N(Cc2ccccc2Br)c2cccn2S(=O)(=O)N1Cc1ccccc1	30

test system: Human immunodeficiency virus 1; assay: Antiviral activity against HIV1; type: functional, organism-based; settings: not given

Compound	EC50 [µM]
Cn1ncc2c1N(Cc1ccccc1Cl)S(=O)(=O)N(Cc1ccccc1)C2=O	> 20
O=C1N(Cc2ccccc2Cl)c2cscc2S(=O)(=O)N1Cc1ccccc1	0.01
Cn1ncc2c1S(=O)(=O)N(Cc1ccccc1)C(=O)N2Cc1ccccc1Cl	> 300

Source: ChEMBL document CHEMBL2440007, “Design, synthesis and biological evaluation of N2,N4-disubstituted-1,1,3-trioxo-2H,4H-pyrrolo[1,2-b][1,2,4,6]thiatriazine derivatives as HIV-1 NNRTIs” (Bioorg Med Chem, 2013)
